In ChEMBL document CHEMBL4373718, “Germacrane Sesquiterpenoids as a New Type of Anticardiac Fibrosis Agent Targeting Transforming Growth Factor β Type I Receptor” (J Med Chem, 2019):
Activity calls are given as the source filed them. The calls are words filed in the database; no cut-off is given here.

Assays:
[1] = target: T1, TGF-beta receptor type-1 (Rattus norvegicus) (UniProt P80204); experiment: Inhibition of TGFbeta1 receptor in TGFbeta1-stimulated Sprague-Dawley rat cardiac fibroblasts assessed as reduction in fibronectin expression at 50 uM measured after 12 hrs by Western blot analysis
T1 sequence (whole entry): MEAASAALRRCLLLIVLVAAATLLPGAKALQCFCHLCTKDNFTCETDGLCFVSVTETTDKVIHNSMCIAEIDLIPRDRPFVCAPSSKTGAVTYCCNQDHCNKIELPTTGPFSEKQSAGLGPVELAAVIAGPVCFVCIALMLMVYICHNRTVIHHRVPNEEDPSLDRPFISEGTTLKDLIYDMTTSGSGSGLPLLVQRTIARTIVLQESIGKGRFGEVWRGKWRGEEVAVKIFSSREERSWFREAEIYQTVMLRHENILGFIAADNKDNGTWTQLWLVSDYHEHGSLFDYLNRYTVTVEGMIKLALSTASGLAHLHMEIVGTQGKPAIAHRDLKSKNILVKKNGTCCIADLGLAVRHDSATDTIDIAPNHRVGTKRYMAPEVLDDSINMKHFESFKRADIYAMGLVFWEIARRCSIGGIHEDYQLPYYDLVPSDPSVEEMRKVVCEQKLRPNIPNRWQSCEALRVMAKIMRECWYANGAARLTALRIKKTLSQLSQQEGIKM
Summary of the method: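 Screen in primary rat cardiac fibroblasts: compounds at 50 µM or 10 µM given with 10 ng/mL TGFβ1 for 12 h. FN measured by Western blot with GAPDH loading control and densitometry. N=3 independent experiments.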

[2] = target: T1, TGF-beta receptor type-1 (Rattus norvegicus); experiment: Inhibition of TGFbeta1 receptor in TGFbeta1-stimulated Sprague-Dawley rat cardiac fibroblasts assessed as reduction in fibronectin expression at 10 uM measured after 12 hrs by Western blot analysis relative to control
Summary of the method: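 Primary rat cardiac fibroblasts (passages 2–4, 3×10^5 per well) treated with compound plus 10 ng/mL TGFβ1 for 12 h; tested at 2.5, 5 and 10 µM. Lysates run on 10% SDS-PAGE (30 µg protein), probed for FN, α-SMA and collagen I/III, and quantified by densitometry against GAPDH. N=3 independent experiments.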

[3] = system: Rattus norvegicus; experiment: Antifibrotic activity in abdominal aortic constriction Sprague-Dawley rat model of cardiac fibrosis assessed as ejection fraction at 10 mg/kg, ip administered once daily for 4 weeks measured post-last dose by echocardiography (reference value: 79.59 +/- 3.13%); format: functional
[4] = system: Rattus norvegicus; experiment: Antifibrotic activity in abdominal aortic constriction Sprague-Dawley rat model of cardiac fibrosis assessed as decrease in heart collagen level at 10 mg/kg, ip administered once daily for 4 weeks measured post-last dose by Masson's trichrome staining-based histological analysis; format: functional, organism-based
Summary of the method: (§1)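 Male SD rats (200–250 g, n = 8/group) had the suprarenal abdominal aorta tied with 4-0 silk around a 21-G probe, which was then removed; sham rats had surgery without constriction. Dosing was ip daily for 4 weeks in saline with 0.5% DMSO and 5% Kolliphor HS 15. Ventricle slices were formalin-fixed, paraffin-embedded and cut into 4 µm sections. FN and α-SMA were read by immunohistochemistry and collagen by Masson's trichrome.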

[5] = system: Rattus norvegicus; experiment: Antifibrotic activity in abdominal aortic constriction Sprague-Dawley rat model of cardiac fibrosis assessed as diastolic left ventricular posterior wall thickness at 10 mg/kg, ip administered once daily for 4 weeks measured post-last dose by echocardiography (reference value: 2.33 +/- 0.31 mm); format: functional
[6] = system: Rattus norvegicus; experiment: Antifibrotic activity in abdominal aortic constriction Sprague-Dawley rat model of cardiac fibrosis assessed as systolic left ventricular internal diameter at 10 mg/kg, ip administered once daily for 4 weeks measured post-last dose by echocardiography (reference value: 3.99 +/- 0.41 mm); format: functional
[7] = system: Rattus norvegicus; experiment: Antifibrotic activity in abdominal aortic constriction Sprague-Dawley rat model of cardiac fibrosis assessed as diastolic left ventricular anterior wall thickness at 10 mg/kg, ip administered once daily for 4 weeks measured post-last dose by echocardiography (reference value: 2.48 +/- 0.42 mm); format: functional
[8] = target: T1, TGF-beta receptor type-1 (Rattus norvegicus); experiment: Inhibition of TGFbeta1 receptor in TGFbeta1-stimulated Sprague-Dawley rat cardiac fibroblasts assessed as reduction in alpha-SMA expression at 20 uM measured after 12 hrs by Western blot analysis
Summary of the method: (§2)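 Primary adult male SD rat cardiac fibroblasts were used at passages 2–4, seeded at 3×10^5 per well. Cells were co-treated with compound and 10 ng/mL TGFβ1 for 12 h. Lysates (30 µg protein) were run on 10% SDS-PAGE, Western blotted for FN, α-SMA, collagen I and III, normalised to GAPDH and quantified by densitometry; N = 3 independent experiments.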

[9] = target: T1, TGF-beta receptor type-1 (Rattus norvegicus); experiment: Inhibition of TGFbeta1 receptor in TGFbeta1-stimulated Sprague-Dawley rat cardiac fibroblasts assessed as reduction in collagen 3 expression at 20 uM measured after 12 hrs by Western blot analysis; summary of the method: as §2
[10] = target: T1, TGF-beta receptor type-1 (Rattus norvegicus); experiment: Inhibition of TGFbeta1 receptor in TGFbeta1-stimulated Sprague-Dawley rat cardiac fibroblasts assessed as reduction in fibronectin expression at 20 uM measured after 12 hrs by Western blot analysis; summary of the method: as §2
[11] = system: Rattus norvegicus; experiment: Antifibrotic activity in abdominal aortic constriction Sprague-Dawley rat model of cardiac fibrosis assessed as decrease in heart fibronectin level at 10 mg/kg, ip administered once daily for 4 weeks measured post-last dose by immunohistochemical analysis; format: functional, organism-based; summary of the method: as §1
[12] = target: T1, TGF-beta receptor type-1 (Rattus norvegicus); experiment: Inhibition of TGFbeta1 receptor in TGFbeta1-stimulated Sprague-Dawley rat cardiac fibroblasts assessed as reduction in collagen 1 expression at 20 uM measured after 12 hrs by Western blot analysis; summary of the method: as §2
[13] = system: Rattus norvegicus; experiment: Antifibrotic activity in abdominal aortic constriction Sprague-Dawley rat model of cardiac fibrosis assessed as systolic left ventricular anterior wall thickness at 10 mg/kg, ip administered once daily for 4 weeks measured post-last dose by echocardiography (reference value: 3.92 +/- 0.42 mm); format: functional
[14] = system: Rattus norvegicus; experiment: Antifibrotic activity in abdominal aortic constriction Sprague-Dawley rat model of cardiac fibrosis assessed as diastolic left ventricular internal diameter at 10 mg/kg, ip administered once daily for 4 weeks measured post-last dose by echocardiography (reference value: 7.60 +/- 0.63 mm); format: functional
[15] = system: Rattus norvegicus; experiment: Antifibrotic activity in abdominal aortic constriction Sprague-Dawley rat model of cardiac fibrosis assessed as decrease in heart alpha-SMA level at 10 mg/kg, ip administered once daily for 4 weeks measured post-last dose by immunohistochemical analysis; format: functional, organism-based; summary of the method: as §1
[16] = system: Rattus norvegicus; experiment: Antifibrotic activity in abdominal aortic constriction Sprague-Dawley rat model of cardiac fibrosis assessed as fractional shortening at 10 mg/kg, ip administered once daily for 4 weeks measured post-last dose by echocardiography (reference value: 48.17 +/- 4.69%); format: functional
[17] = system: Rattus norvegicus; experiment: Antifibrotic activity in abdominal aortic constriction Sprague-Dawley rat model of cardiac fibrosis assessed as systolic left ventricular posterior wall thickness at 10 mg/kg, ip administered once daily for 4 weeks measured post-last dose by echocardiography (reference value: 3.62 +/- 0.26 mm); format: functional
[18] = target: T1, TGF-beta receptor type-1 (Rattus norvegicus); experiment: Inhibition of TGFbeta1 receptor in TGFbeta1-stimulated Sprague-Dawley rat cardiac fibroblasts assessed as reduction in collagen 1 expression at 2 mM measured after 12 hrs by Western blot analysis
[19] = target: T1, TGF-beta receptor type-1 (Rattus norvegicus); experiment: Inhibition of TGFbeta1 receptor in TGFbeta1-stimulated Sprague-Dawley rat cardiac fibroblasts assessed as reduction in fibronectin expression at 2 mM measured after 12 hrs by Western blot analysis
[20] = target: T1, TGF-beta receptor type-1 (Rattus norvegicus); experiment: Inhibition of TGFbeta1 receptor in TGFbeta1-stimulated Sprague-Dawley rat cardiac fibroblasts assessed as reduction in collagen 3 expression at 2 mM measured after 12 hrs by Western blot analysis
[21] = target: T1, TGF-beta receptor type-1 (Rattus norvegicus); experiment: Inhibition of TGFbeta1 receptor in TGFbeta1-stimulated Sprague-Dawley rat cardiac fibroblasts assessed as reduction in alpha-SMA expression at 2 mM measured after 12 hrs by Western blot analysis

## C=C(C)[C@@H]1C[C@@H](OC(C)C)/C(C)=C/CCC2=C[C@@H]1OC2=O
[1]
  fibronectin reduction (active/not active): inactive
[2]
  fibronectin reduction verdict (active/not active): inactive

## C=C(C)[C@@H]1C/C=C(\C)[C@H](OC(=O)c2cccs2)CCC2=C[C@@H]1OC2=O
[1]
  fibronectin reduction (active/not active): Active

## C=C(C)[C@@H]1C/C=C(C)/C(=N\OC(=O)c2ccco2)CCC2=C[C@@H]1OC2=O
[1]
  fibronectin reduction (active/not active): inactive
[2]
  fibronectin reduction verdict (active/not active): inactive

## C=C(C)[C@@H]1C/C=C(\C)[C@H](O)CCC2=C[C@@H]1OC2=O
[1]
  fibronectin reduction (active/not active): Active

## C=C(C)[C@@H]1C/C=C(\C)[C@@H](O)CCC2=C[C@@H]1OC2=O
[1]
  fibronectin reduction (active/not active): Active

## C=C(C)[C@@H]1C[C@@H](OC)/C(C)=C/CCC2=C[C@@H]1OC2=O
[1]
  fibronectin reduction (active/not active): inactive
[2]
  fibronectin reduction verdict (active/not active): inactive

## C=C(C)[C@@H]1C[C@@H](N2CCCCC2)/C(C)=C/CCC2=C[C@@H]1OC2=O
[1]
  fibronectin reduction (active/not active): inactive
[2]
  fibronectin reduction verdict (active/not active): inactive

## COC(=O)C1=C(C)NC(C)=C(C(=O)OC)C1c1ccccc1[N+](=O)[O-] [NIFEDIPINE]
[3]
  Activity: 72.6%
[4]
  Activity: Active
[5]
  Activity: 1.97 mm
[6]
  Activity: 4.69 mm
[7]
  Activity: 2.02 mm
[8]
  inhibition: Active
[9]
  inhibition: Active
[10]
  inhibition: Active
[11]
  Activity: Active
[12]
  inhibition: Active
[13]
  Activity: 3.23 mm
[14]
  Activity: 8.32 mm
[15]
  Activity: Active
[16]
  Activity: 42.79%
[17]
  Activity: 3.19 mm

## C=C(C)[C@@H]1C/C=C(\C)[C@H](OCC)CCC2=C[C@@H]1OC2=O
[1]
  fibronectin reduction (active/not active): Active

## C=C1CC[C@@H](C(=C)C)[C@@H]2C=C(CC[C@H]1F)C(=O)O2
[1]
  fibronectin reduction (active/not active): Active

## C=C(C)[C@@H]1C[C@@H](N2CCOCC2)/C(C)=C/CCC2=C[C@@H]1OC2=O
[1]
  fibronectin reduction (active/not active): inactive
[2]
  fibronectin reduction verdict (active/not active): inactive

## C=C(C)[C@@H]1C/C=C(\C)[C@H](O[N+](=O)[O-])CCC2=C[C@@H]1OC2=O
[1]
  fibronectin reduction (active/not active): Active

## C=C(C)[C@@H]1C/C=C(\C)[C@H](OC(=O)c2ccc([N+](=O)[O-])cc2)CCC2=C[C@@H]1OC2=O
[1]
  fibronectin reduction (active/not active): Active
[2]
  fibronectin reduction verdict (active/not active): Active

## C=C(C)[C@@H]1C[C@@H](N2CCCC2)/C(C)=C/CCC2=C[C@@H]1OC2=O
[1]
  fibronectin reduction (active/not active): inactive
[2]
  fibronectin reduction verdict (active/not active): inactive

## C=C(C)[C@@H]1C[C@@H](O)/C(C)=C/CCC2=C[C@@H]1OC2=O
[1]
  fibronectin reduction (active/not active): Active
[2]
  fibronectin reduction verdict (active/not active): Active

## C=C(C)[C@@H]1C/C=C(C)/C(=N\OC(C)=O)CCC2=C[C@@H]1OC2=O
[1]
  fibronectin reduction (active/not active): inactive
[2]
  fibronectin reduction verdict (active/not active): inactive

## C=C(C)[C@@H]1CC/C(C)=C/CC[C@@H](C(=O)OC)CC1=O
[1]
  fibronectin reduction (active/not active): inactive
[2]
  fibronectin reduction verdict (active/not active): inactive

## C=C(C)[C@@H]1C/C=C(\C)[C@H](OC)CCC2=C[C@@H]1OC2=O
[1]
  fibronectin reduction (active/not active): Active

## C=C(C)[C@@H]1C/C=C(\C)[C@H](OC(=O)c2ccc(C(F)(F)F)cc2)CCC2=C[C@@H]1OC2=O
[1]
  fibronectin reduction (active/not active): Active

## O=C1CCC[C@@H]2[C@H]3CCC[N+]4([O-])CCC[C@@H](CN12)[C@@H]34 (stereo partly specified)
[18]
  inhibition: Active
[19]
  inhibition: Active
[20]
  inhibition: Active
[21]
  inhibition: Active

## C=C(C)[C@@H]1C/C=C(\C)[C@H](Br)CCC2=C[C@@H]1OC2=O
[1]
  fibronectin reduction (active/not active): Active
[2]
  fibronectin reduction verdict (active/not active): Active

## C=C(C)[C@@H]1C/C=C(\C)[C@H](OC(=O)c2cc(C(F)(F)F)cc(C(F)(F)F)c2)CCC2=C[C@@H]1OC2=O
[1]
  fibronectin reduction (active/not active): Active
[2]
  fibronectin reduction verdict (active/not active): Active

## C=C(C)[C@@H]1CC/C(C)=C/CCC2=C[C@@H]1OC2=O
[1]
  fibronectin reduction (active/not active): Active

## C=C(C)[C@@H]1CC[C@]2(C)O[C@@H]2CCC2=C[C@@H]1OC2=O
[1]
  fibronectin reduction (active/not active): Active

## C=C(C)[C@@H]1C/C=C(\C)[C@H](Cl)CCC2=C[C@@H]1OC2=O
[1]
  fibronectin reduction (active/not active): Active
[2]
  fibronectin reduction verdict (active/not active): Active

## C=C(C)[C@@H]1C[C@@H](OCC)/C(C)=C/CCC2=C[C@@H]1OC2=O
[1]
  fibronectin reduction (active/not active): inactive
[2]
  fibronectin reduction verdict (active/not active): inactive

## C=C(C)[C@@H]1C/C=C(\C)[C@H](OC(=O)c2cccnc2Cl)CCC2=C[C@@H]1OC2=O
[1]
  fibronectin reduction (active/not active): Active
[2]
  fibronectin reduction verdict (active/not active): Active

## C=C(C)[C@@H]1C[C@@H](OC=O)/C(C)=C/CCC2=C[C@@H]1OC2=O
[1]
  fibronectin reduction (active/not active): inactive
[2]
  fibronectin reduction verdict (active/not active): inactive

## C=C(C)[C@@H]1C/C=C(\C)[C@H](N=[N+]=[N-])CCC2=C[C@@H]1OC2=O
[1]
  fibronectin reduction (active/not active): Active

## C=C(C)[C@@H]1C/C=C(\C)[C@H](F)CCC2=C[C@@H]1OC2=O
[1]
  fibronectin reduction (active/not active): Active

## C=C(C)[C@@H]1C/C=C(\C)[C@H](OC(C)=O)CCC2=C[C@@H]1OC2=O
[1]
  fibronectin reduction (active/not active): Active

## C=C(C)[C@@H]1CC/C(C)=C/CC[C@@H](C(=O)OCC)CC1=O
[1]
  fibronectin reduction (active/not active): inactive
[2]
  fibronectin reduction verdict (active/not active): inactive
